Drawing on ChEMBL document CHEMBL3797160, “Discovery of novel diaryl urea derivatives bearing a triazole moiety as potential antitumor agents” (Eur J Med Chem, 2016), this text covers IC50 and inhibition for 27 molecules.

Molecules are shown by their SMILES. Some results are limits rather than exact numbers.

The nature of assay [1]: Cytotoxicity against human WI38 cells after 72 hrs by MTT assay. It counts as cell-based. The following applies: WI-38, 72 h. In outline: (§1)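 MTT assay. Cells grown in MEM with 10% FBS. About 4 × 10³ cells per well were plated and left 24 h at 37 °C in 5% CO₂. Compounds were then added for a further 72 h. MTT was added to a final 5 µg/mL for 4 h at 37 °C. Formazan was dissolved in DMSO and read at 492 nm against a 630 nm reference. Each line was tested three times, and IC50 is the average of at least three determinations.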
Background: Tetrazolium assays rely on reduction of a dye to a coloured formazan, in cell work by metabolically active cells.

The subject of a further assay is HT-29. Description: Antiproliferative activity against human HT-29 cells after 72 hrs by MTT assay. It counts as functional, cell-based. The following applies: HT-29, 72 h. In outline:
as §1

Assay [2] has as its target Vascular endothelial growth factor receptor 2 (Homo sapiens) (UniProt P35968). The following applies: at 10 µM.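 Note: kinase activity read out by mobility shift assay after 1 h of incubation.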
The test system of another assay is MDA-MB-231. Nature of the assay: Antiproliferative activity against human MDA-MB-231 cells after 72 hrs by MTT assay. The following applies: MDA-MB-231, 72 h. It counts as functional, cell-based. The procedure, abridged:
as §1

Assay [3] can be described thus: Antiproliferative activity against human H460 cells after 72 hrs by MTT assay. The class given is functional, cell-based. The following applies: NCI-H460, 72 h. In outline: as §1
Assay [4] concerns the target Mast/stem cell growth factor receptor Kit (Homo sapiens) (UniProt P10721). Description: Inhibition of c-KIT (unknown origin) at 10 uM after 1 hr by mobility shift assay. The procedure, abridged:
(§2)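 Mobility shift kinase assay. Compounds were diluted in DMSO and then in kinase buffer, and tested in duplicate wells with enzyme and peptide substrate. Incubation was 1 h at 28 °C before stop buffer was added.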

The target of assay [5] is Receptor-type tyrosine-protein kinase FLT3 (Homo sapiens) (UniProt P36888). Nature of the assay: Inhibition of FLT3 (unknown origin) at 10 uM after 1 hr by mobility shift assay. In outline: as §2
Sequence of Receptor-type tyrosine-protein kinase FLT3 (Homo sapiens) (P36888 whole entry): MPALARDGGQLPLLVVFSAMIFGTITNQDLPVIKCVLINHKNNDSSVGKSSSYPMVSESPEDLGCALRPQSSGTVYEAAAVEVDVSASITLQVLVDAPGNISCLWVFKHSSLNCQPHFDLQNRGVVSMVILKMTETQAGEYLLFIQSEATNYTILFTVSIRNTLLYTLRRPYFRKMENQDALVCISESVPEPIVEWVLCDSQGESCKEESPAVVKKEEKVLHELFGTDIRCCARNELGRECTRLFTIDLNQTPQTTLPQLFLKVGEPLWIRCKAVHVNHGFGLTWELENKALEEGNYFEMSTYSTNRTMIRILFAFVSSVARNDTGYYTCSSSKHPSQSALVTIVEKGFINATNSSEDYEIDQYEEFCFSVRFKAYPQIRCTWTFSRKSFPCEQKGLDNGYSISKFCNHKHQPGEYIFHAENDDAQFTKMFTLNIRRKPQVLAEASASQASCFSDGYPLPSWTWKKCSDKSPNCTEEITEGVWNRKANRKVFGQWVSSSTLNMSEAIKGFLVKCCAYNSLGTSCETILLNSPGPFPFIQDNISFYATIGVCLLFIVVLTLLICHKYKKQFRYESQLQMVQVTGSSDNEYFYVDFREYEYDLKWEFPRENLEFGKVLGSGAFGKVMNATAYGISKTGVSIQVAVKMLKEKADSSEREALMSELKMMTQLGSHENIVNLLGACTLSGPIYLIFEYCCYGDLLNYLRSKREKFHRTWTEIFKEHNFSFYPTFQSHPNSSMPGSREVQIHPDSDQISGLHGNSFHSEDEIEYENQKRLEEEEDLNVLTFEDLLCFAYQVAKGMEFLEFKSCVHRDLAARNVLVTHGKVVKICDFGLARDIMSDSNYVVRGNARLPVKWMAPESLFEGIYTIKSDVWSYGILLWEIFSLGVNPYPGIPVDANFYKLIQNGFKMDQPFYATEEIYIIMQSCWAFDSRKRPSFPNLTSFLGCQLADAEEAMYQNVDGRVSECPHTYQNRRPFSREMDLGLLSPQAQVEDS
In assay [6] the target is Proto-oncogene tyrosine-protein kinase receptor Ret (Homo sapiens) (UniProt P07949). Nature of the assay: Inhibition of RET (unknown origin) at 10 uM after 1 hr by mobility shift assay. In outline:
as §2

Sequence of Mast/stem cell growth factor receptor Kit (Homo sapiens) (P10721 whole entry): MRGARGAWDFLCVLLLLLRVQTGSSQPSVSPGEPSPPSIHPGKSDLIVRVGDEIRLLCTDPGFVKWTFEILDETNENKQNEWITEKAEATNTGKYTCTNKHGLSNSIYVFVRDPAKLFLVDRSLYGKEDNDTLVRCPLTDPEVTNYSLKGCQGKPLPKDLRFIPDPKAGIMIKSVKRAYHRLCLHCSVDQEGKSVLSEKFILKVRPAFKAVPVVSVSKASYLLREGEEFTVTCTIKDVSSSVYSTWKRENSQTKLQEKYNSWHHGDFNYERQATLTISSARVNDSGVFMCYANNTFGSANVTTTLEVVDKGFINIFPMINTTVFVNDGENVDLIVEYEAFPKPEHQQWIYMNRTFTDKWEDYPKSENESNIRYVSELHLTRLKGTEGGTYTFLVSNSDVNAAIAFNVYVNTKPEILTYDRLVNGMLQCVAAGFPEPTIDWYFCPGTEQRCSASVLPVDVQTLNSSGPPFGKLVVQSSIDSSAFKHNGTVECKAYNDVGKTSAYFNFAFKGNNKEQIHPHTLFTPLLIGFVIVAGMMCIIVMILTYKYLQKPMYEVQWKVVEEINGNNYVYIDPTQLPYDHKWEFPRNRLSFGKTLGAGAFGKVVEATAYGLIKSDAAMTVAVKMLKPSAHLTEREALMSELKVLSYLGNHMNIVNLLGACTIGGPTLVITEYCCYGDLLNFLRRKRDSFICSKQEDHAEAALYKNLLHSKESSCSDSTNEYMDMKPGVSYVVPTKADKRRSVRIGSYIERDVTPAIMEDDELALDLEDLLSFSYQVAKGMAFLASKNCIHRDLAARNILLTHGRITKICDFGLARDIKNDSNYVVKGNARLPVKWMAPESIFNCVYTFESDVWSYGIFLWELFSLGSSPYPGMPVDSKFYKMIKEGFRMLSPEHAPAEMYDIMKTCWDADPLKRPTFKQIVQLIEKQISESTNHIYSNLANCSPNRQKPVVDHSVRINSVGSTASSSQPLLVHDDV
Sequence of Proto-oncogene tyrosine-protein kinase receptor Ret (Homo sapiens) (P07949 whole entry): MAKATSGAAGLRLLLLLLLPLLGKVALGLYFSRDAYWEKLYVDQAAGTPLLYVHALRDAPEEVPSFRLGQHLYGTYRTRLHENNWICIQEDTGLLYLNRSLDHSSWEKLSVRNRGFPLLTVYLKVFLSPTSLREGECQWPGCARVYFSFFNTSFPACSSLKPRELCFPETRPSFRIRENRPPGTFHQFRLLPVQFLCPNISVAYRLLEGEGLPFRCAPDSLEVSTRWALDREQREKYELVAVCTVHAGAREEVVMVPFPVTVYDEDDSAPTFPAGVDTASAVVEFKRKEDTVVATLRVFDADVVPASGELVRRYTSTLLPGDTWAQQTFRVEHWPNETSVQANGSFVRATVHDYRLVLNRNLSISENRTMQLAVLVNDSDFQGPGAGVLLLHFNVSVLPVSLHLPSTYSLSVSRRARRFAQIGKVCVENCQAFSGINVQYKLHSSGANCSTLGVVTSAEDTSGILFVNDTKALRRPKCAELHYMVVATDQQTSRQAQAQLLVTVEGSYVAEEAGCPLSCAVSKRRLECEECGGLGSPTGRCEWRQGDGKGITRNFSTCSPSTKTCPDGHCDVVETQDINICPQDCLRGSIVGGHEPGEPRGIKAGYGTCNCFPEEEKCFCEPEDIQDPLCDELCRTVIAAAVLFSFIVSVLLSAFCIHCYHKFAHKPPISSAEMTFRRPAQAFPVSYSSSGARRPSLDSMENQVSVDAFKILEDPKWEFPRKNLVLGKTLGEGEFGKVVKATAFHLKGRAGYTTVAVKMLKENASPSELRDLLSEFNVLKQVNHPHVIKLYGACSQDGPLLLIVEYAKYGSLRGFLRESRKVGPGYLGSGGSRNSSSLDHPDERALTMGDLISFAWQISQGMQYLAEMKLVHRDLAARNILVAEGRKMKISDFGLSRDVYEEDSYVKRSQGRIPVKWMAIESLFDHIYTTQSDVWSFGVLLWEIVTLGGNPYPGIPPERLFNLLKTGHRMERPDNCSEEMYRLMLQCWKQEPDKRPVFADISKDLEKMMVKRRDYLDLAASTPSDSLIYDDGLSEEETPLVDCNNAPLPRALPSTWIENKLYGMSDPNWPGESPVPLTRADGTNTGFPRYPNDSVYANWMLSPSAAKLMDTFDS
Sequence of Vascular endothelial growth factor receptor 2 (Homo sapiens) (P35968 whole entry): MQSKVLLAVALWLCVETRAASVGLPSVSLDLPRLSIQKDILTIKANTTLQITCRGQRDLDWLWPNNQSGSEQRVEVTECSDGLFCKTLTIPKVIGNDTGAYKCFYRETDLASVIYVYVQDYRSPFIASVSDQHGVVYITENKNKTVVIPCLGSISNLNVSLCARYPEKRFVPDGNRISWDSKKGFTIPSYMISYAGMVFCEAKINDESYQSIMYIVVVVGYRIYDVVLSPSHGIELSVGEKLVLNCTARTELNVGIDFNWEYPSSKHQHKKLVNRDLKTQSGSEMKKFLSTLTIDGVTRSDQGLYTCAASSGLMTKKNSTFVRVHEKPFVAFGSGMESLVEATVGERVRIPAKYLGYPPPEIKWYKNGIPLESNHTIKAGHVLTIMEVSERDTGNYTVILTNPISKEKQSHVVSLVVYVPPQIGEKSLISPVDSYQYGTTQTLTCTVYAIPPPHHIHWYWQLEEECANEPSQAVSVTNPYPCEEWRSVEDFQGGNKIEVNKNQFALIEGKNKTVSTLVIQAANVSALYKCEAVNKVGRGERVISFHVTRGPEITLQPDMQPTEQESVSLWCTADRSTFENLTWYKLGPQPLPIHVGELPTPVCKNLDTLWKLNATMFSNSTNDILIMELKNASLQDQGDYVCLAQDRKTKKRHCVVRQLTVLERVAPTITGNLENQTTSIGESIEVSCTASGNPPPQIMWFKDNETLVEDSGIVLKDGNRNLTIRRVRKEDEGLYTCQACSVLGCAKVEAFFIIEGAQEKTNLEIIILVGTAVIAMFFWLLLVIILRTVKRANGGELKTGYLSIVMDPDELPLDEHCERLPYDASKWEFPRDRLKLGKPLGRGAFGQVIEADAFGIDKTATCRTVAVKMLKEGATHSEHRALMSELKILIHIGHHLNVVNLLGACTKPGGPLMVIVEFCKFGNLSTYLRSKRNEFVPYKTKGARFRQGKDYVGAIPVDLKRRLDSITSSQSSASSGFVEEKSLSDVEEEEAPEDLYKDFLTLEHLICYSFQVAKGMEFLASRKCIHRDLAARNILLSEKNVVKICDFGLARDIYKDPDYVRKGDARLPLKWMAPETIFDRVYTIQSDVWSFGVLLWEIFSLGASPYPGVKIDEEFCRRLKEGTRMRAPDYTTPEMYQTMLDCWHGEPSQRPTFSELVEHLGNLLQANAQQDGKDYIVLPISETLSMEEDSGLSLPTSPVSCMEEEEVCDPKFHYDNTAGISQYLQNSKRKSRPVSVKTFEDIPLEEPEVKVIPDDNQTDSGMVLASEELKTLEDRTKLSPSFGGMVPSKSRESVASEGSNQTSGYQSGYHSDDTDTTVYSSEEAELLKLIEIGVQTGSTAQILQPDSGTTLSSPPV

Regarding `CN(C)CCCn1cnnc1-c1cc(Oc2ccc(NC(=O)Nc3ccc(Cl)cc3Cl)cc2F)ccn1`, the half-maximal inhibitory concentration (IC50) in assay [1] came to 3.26 µM; with HT-29, 0.68 µM; with MDA-MB-231, 7.49 µM; in assay [3], 3.68 µM. The molecule further came in with an inhibition in assay [2] of 11.3%.

Take `O=C(Nc1ccc(Oc2ccnc(-c3nncn3CCCN3CCOCC3)c2)c(F)c1)Nc1ccc(Cl)c(C(F)(F)F)c1`: the inhibition is 56.7% in assay [4], 38.5% in assay [5], 0% in assay [2] and 42.3% in assay [6]. Moreover, the IC50 in assay [1] was 9.65 µM; with HT-29, 2.86 µM; in the assay with MDA-MB-231 it was 8.28 µM; in assay [3], 3.23 µM.

In the case of `Cn1ncnc1-c1cc(Oc2ccc(NC(=O)Nc3ccc(Cl)c(C(F)(F)F)c3)cc2F)ccn1`, the half-maximal inhibitory concentration (IC50) in assay [1] was more than 50 µM; with HT-29, 12.4 µM; with MDA-MB-231, more than 50 µM; in assay [3], more than 50 µM.

In turn, `O=C(Nc1ccc(Oc2ccnc(-c3nncn3CCCN3CCOCC3)c2)c(F)c1)Nc1ccccc1C(F)(F)F` registered an IC50 in the assay on HT-29 of 15.7 µM.

Turning to `O=C(Nc1ccc(Oc2ccnc(-c3nncn3CCCN3CCOCC3)c2)c(F)c1)Nc1ccc(Cl)cc1Cl`, the inhibition in assay [4] worked out at 43.5%; in assay [5], 22%; in assay [6], 45.6%. Besides, the IC50 was 3.56 µM with HT-29 and more than 50 µM in the assay on MDA-MB-231.

For `O=C(Nc1ccc(Oc2ccnc(-c3nncn3CCCN3CCOCC3)c2)c(F)c1)Nc1ccc(F)c(Cl)c1`, the IC50 in the assay on HT-29 is 16.2 µM; in the assay with MDA-MB-231, more than 50 µM; in assay [3], 16.2 µM.

Regarding `CN(C)CCn1cnnc1-c1cc(Oc2ccc(NC(=O)Nc3ccc(Cl)c(C(F)(F)F)c3)cc2F)ccn1`, the inhibition in assay [4] stood at 70.4%; in assay [5] it was 66.3%; in assay [2] it was 0%; in assay [6] it was 74.1%. Moreover, the IC50 in assay [1] was 3.76 µM; with HT-29, 0.88 µM; in the assay on MDA-MB-231 it was 1.07 µM; in assay [3] it was 1.15 µM.

`CN(C)CCn1cnnc1-c1cc(Oc2ccc(NC(=O)Nc3ccc(Cl)cc3Cl)cc2F)ccn1`: the IC50 in assay [1] was 10.4 µM; with HT-29 it was 1.89 µM; in the assay on MDA-MB-231, 7.96 µM; in assay [3], 4.35 µM. Further, in assay [2], the inhibition amounted to 6%.

On to `Cn1cnnc1-c1cc(Oc2ccc(NC(=O)Nc3ccc(Cl)c(C(F)(F)F)c3)cc2F)ccn1`, for which the 50% inhibitory concentration (IC50) in assay [1] is 9.85 µM; in the assay with HT-29 it was 2.57 µM; in the assay on MDA-MB-231, 5.32 µM; in assay [3] it was 2.31 µM.

`CN(C)CCn1cnnc1-c1cc(Oc2ccc(NC(=O)Nc3ccc(F)c(F)c3)cc2F)ccn1`: the inhibition was found to be 3.9% in assay [4], 13.5% in assay [5] and 17.6% in assay [6]. The half-inhibitory concentration (IC50) in assay [1] was more than 50 µM; in the assay with HT-29 it was 3.62 µM; in the assay with MDA-MB-231, more than 50 µM; in assay [3], 9.05 µM.

As to `CNC(=O)c1cc(Oc2ccc(NC(=O)Nc3ccc(Cl)c(C(F)(F)F)c3)cc2)ccn1` [SORAFENIB], the inhibition came to 95.6% in assay [4], 98.5% in assay [5] and 97% in assay [6]. Also, the 50% inhibitory concentration (IC50) in assay [1] was found to be 8.42 µM; in the assay on HT-29, 3.37 µM; with MDA-MB-231, 3.08 µM; in assay [3] it was 2.25 µM.

For the molecule `CN(C)CCCn1cnnc1-c1cc(Oc2ccc(NC(=O)Nc3cccc(C(F)(F)F)c3)cc2F)ccn1`, the inhibition in assay [4] worked out at 69.9%; in assay [5], 69.2%; in assay [2], 62.8%; in assay [6] it was 85.6%. The concentration for half-maximal inhibition (IC50) was 11.6 µM in assay [1], 0.98 µM in the assay on HT-29, 13.3 µM in the assay with MDA-MB-231 and 1.79 µM in assay [3].

With `CCN(CC)CCn1cnnc1-c1cc(Oc2ccc(NC(=O)Nc3cccc(C(F)(F)F)c3)cc2F)ccn1`, the inhibition in assay [4] stood at 66.5%; in assay [5], 61%; in assay [2], 11.5%; in assay [6] it was 72.1%. Also, the half-maximal inhibitory concentration (IC50) in assay [1] was 6.92 µM; in the assay on HT-29 it was 0.63 µM; in the assay on MDA-MB-231 it was 0.72 µM; in assay [3], 9.87 µM.

On to `Cn1cnnc1-c1cc(Oc2ccc(NC(=O)Nc3cccc(C(F)(F)F)c3)cc2F)ccn1`, for which the IC50 in assay [1] was 12.6 µM; with HT-29, 3.02 µM; in the assay on MDA-MB-231, 6.47 µM; in assay [3], 1.27 µM.

For the molecule `CN(C)CCn1cnnc1-c1cc(Oc2ccc(NC(=O)Nc3cccc(C(F)(F)F)c3)cc2F)ccn1`, the inhibition is 60.5% in assay [4], 42.2% in assay [5], 2.7% in assay [2] and 77.7% in assay [6]. The 50% inhibitory concentration (IC50) in assay [1] was 11.2 µM; in the assay on HT-29, 1.47 µM; in the assay on MDA-MB-231, 16.4 µM; in assay [3], 2.15 µM.

As to `CCN(CC)CCn1cnnc1-c1cc(Oc2ccc(NC(=O)Nc3ccc(F)c(F)c3)cc2F)ccn1`, the inhibition in assay [4] is 27.7%; in assay [5], 39%; in assay [2], 0%; in assay [6] it was 7.1%. Besides, the IC50 was more than 50 µM in assay [1], 1.24 µM with HT-29, 41.3 µM in the assay with MDA-MB-231 and 14.8 µM in assay [3].

In the case of `CCN(CC)CCn1cnnc1-c1cc(Oc2ccc(NC(=O)Nc3ccc(Cl)cc3Cl)cc2F)ccn1`, the IC50 was 4.28 µM in assay [1], 3.59 µM with HT-29, 1.79 µM with MDA-MB-231 and 5.38 µM in assay [3].

Regarding `CN(C)CCCn1cnnc1-c1cc(Oc2ccc(NC(=O)Nc3ccccc3C(F)(F)F)cc2F)ccn1`, the IC50 in assay [1] was determined as 28.6 µM; with HT-29, 3.13 µM; in the assay with MDA-MB-231 it was 40.5 µM; in assay [3], 10.9 µM. Besides, the inhibition in assay [2] was determined as 1.7%.

Turning to `CN(C)CCCn1cnnc1-c1cc(Oc2ccc(NC(=O)Nc3ccc(F)c(F)c3)cc2F)ccn1`, the inhibition came out at 63.1% in assay [4], 44.3% in assay [5], 20.3% in assay [2] and 30.9% in assay [6]. Besides, the half-maximal inhibitory concentration (IC50) in assay [1] was 15.3 µM; in the assay with HT-29 it was 1.21 µM; in the assay with MDA-MB-231 it was 25.2 µM; in assay [3], 1.08 µM.

In the case of `Cn1ncnc1-c1cc(Oc2ccc(NC(=O)Nc3cccc(C(F)(F)F)c3)cc2F)ccn1`, the half-maximal inhibitory concentration (IC50) in assay [1] is 22.4 µM; in the assay with HT-29, more than 50 µM; in the assay with MDA-MB-231, 9.68 µM; in assay [3] it was 11.6 µM.

`O=C(Nc1ccc(Oc2ccnc(-c3nncn3C3CC3)c2)c(F)c1)Nc1ccc(Cl)c(C(F)(F)F)c1`: the IC50 was 10.9 µM in the assay on HT-29, more than 50 µM with MDA-MB-231 and more than 50 µM in assay [3].

On to `CN(C)CCCn1cnnc1-c1cc(Oc2ccc(NC(=O)Nc3ccc(F)c(Cl)c3)cc2F)ccn1`, for which the inhibition in assay [4] is 71%; in assay [5] it was 72.1%; in assay [2] it was 35%; in assay [6], 45.5%. The IC50 in assay [1] is 5.37 µM; with HT-29, 0.89 µM; in the assay with MDA-MB-231, 14.2 µM; in assay [3] it was 1.27 µM.

Consider `CN(C)CCn1cnnc1-c1cc(Oc2ccc(NC(=O)Nc3ccccc3C(F)(F)F)cc2F)ccn1`, for which the inhibition is 22.7% in assay [4], 17.6% in assay [5], 2.2% in assay [2] and 43% in assay [6]. Further, the concentration for half-maximal inhibition (IC50) was more than 50 µM in assay [1], 5.86 µM in the assay on HT-29, more than 50 µM in the assay on MDA-MB-231 and more than 50 µM in assay [3].

As for `CCN(CC)CCn1cnnc1-c1cc(Oc2ccc(NC(=O)Nc3ccccc3C(F)(F)F)cc2F)ccn1`, the IC50 in assay [1] was 23.5 µM; in the assay on HT-29, 3.41 µM; in the assay on MDA-MB-231, 11.6 µM; in assay [3] it was more than 50 µM.

Consider `CN(C)CCCn1cnnc1-c1cc(Oc2ccc(NC(=O)Nc3ccc(Cl)c(C(F)(F)F)c3)cc2F)ccn1`, for which the inhibition in assay [4] worked out at 69.9%; in assay [5], 86.9%; in assay [2], 10.9%; in assay [6], 79.3%. Besides, the IC50 came to 7.91 µM in assay [1], 1.4 µM in the assay on HT-29, 7.88 µM in the assay with MDA-MB-231 and 1.68 µM in assay [3].

For the molecule `CCN(CC)CCn1cnnc1-c1cc(Oc2ccc(NC(=O)Nc3ccc(F)c(Cl)c3)cc2F)ccn1`, the inhibition in assay [4] came out at 40.4%; in assay [5], 59.6%; in assay [2], 2.7%; in assay [6], 1.9%. Besides, the IC50 is 28.7 µM in assay [1], 0.5 µM with HT-29, 34 µM with MDA-MB-231 and 7.39 µM in assay [3].

As to `CN(C)CCn1cnnc1-c1cc(Oc2ccc(NC(=O)Nc3ccc(F)c(Cl)c3)cc2F)ccn1`, the inhibition came out at 74% in assay [4], 52.2% in assay [5], 26.9% in assay [2] and 63.3% in assay [6]. For the same molecule, the concentration for half-maximal inhibition (IC50) turned out to be 7.58 µM in assay [1], 0.72 µM in the assay with HT-29, 8.32 µM in the assay on MDA-MB-231 and 1.58 µM in assay [3].

In general, IC50 refers to the point on the concentration scale where inhibition reaches its midpoint. A lower IC50 goes with inhibition by little substance. Broadly, the inhibition is the change of the read-out against control, counted positive when it falls.
